# Assays:
# [1] = Half life in 0.1 M phosphate buffer at pH 7.4 at 37 degC by TLC; format: physicochemical
# How it was run: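 Compound incubated in 0.1 M phosphate buffer pH 7.4 at 37 °C with shaking for varying times. Stopped with 2.0 M acetate buffer (pH 5) and ethanol, then chilled on ice and analysed by TLC. Percent parent left relative to zero-time control plotted against time; t1/2 = ln2/k from decay rate constant; mean ± SD of three independent experiments.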
# [2] = Half life in human plasma by TLC; format: ADME, cell-free
# How it was run: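 Freshly reconstituted lyophilized human plasma in 0.1 M phosphate buffer pH 7.4 (0.4 mL plasma solution plus 0.1 mL drug solution) incubated at 37 °C. Stopped as for the buffer test, proteins spun out at 3000 × g for 30 min, supernatant run on TLC. Half-life from first-order decay, three independent experiments; the ratio compares it with the buffer half-life.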
# MCF7 = test: Cytotoxicity against human MCF7 cells after 72 hrs by MTT assay; format: functional, cell-based; details: MCF7, 72 h
# [3] = Cytotoxicity against human H460 cells after 72 hrs by MTT assay; format: functional, cell-based; details: NCI-H460, 72 h
# [4] = Cytotoxicity against human KB-3-1 cells after 72 hrs by MTT assay; format: functional, cell-based; details: KB 3-1, 72 h
# SW-620 = test: Cytotoxicity against human SW620 cells after 72 hrs by MTT assay; format: functional, cell-based; details: SW-620, 72 h
# 143B [5] = test: Cytotoxicity against human 143B cells after 72 hrs by MTT assay; format: functional, cell-based
# 143B [6] = test: Cytotoxicity against human thymidine kinase-deficient 143B cells after 72 hrs by MTT assay; format: functional, cell-based
# 143B [7] = test: Ratio of IC50 for human thymidine kinase-deficient 143B cells to IC50 for human 143B cells; format: functional
# How it was run: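 143B kept in EMEM with 10% FBS and 1% penicillin/streptomycin; the TK-deficient 143B/TK⁻ line kept in EMEM with 0.015 mg/mL 5-BrdU.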
Compound,half-life [1] [h],half-life [2] [h],IC50 (MCF7) [µM],IC50 [3] [µM],IC50 [4] [µM],IC50 (SW-620) [µM],IC50 (143B [5]) [µM],IC50 (143B [6]) [µM],Ratio IC50 (143B [7])
Cc1cn([C@H]2C[C@H](N=[N+]=[N-])[C@@H](COP(=O)(OCCS(=O)(=O)c3ccccc3)OCCS(=O)(=O)c3ccccc3)O2)c(=O)[nH]c1=O,0.71,0.23,16.3,7.59,11,43,16.3,–,–
Cc1ccc(S(=O)(=O)CCOP(=O)(OCCS(=O)(=O)c2ccc(C)cc2)OC[C@H]2O[C@@H](n3cc(C)c(=O)[nH]c3=O)C[C@@H]2N=[N+]=[N-])cc1,1.09,0.4,19.6,11.3,14.4,46.6,19.6,–,–
COc1ccc(S(=O)(=O)CCOP(=O)(OCCS(=O)(=O)c2ccc(OC)cc2)OC[C@H]2O[C@@H](n3cc(C)c(=O)[nH]c3=O)C[C@@H]2N=[N+]=[N-])cc1,1.44,0.55,6.38,1.71,4.68,7.62,5.45,5.16,0.9
Cc1cn([C@H]2C[C@H](N=[N+]=[N-])[C@@H](COP(=O)(OCCS(=O)(=O)c3ccc(Cl)cc3)OCCS(=O)(=O)c3ccc(Cl)cc3)O2)c(=O)[nH]c1=O,0.36,0.13,9.46,4.47,7.84,11.6,7.83,8.8,1.1
Cc1cn([C@H]2C[C@H](N=[N+]=[N-])[C@@H](COP(=O)(OCCS(=O)(=O)c3ccc([N+](=O)[O-])cc3)OCCS(=O)(=O)c3ccc([N+](=O)[O-])cc3)O2)c(=O)[nH]c1=O,0.07,0.02,22.9,15.2,20.4,57,23.1,–,–
Cc1cn([C@H]2C[C@H](N=[N+]=[N-])[C@@H](COP(=O)(OCC(C)S(=O)(=O)c3ccccc3)OCC(C)S(=O)(=O)c3ccccc3)O2)c(=O)[nH]c1=O (some centres undefined),13.6,4.21,27.6,23.7,25.2,68.2,27.4,–,–
Cc1cn([C@H]2C[C@H](N=[N+]=[N-])[C@@H](COP(=O)(OC(C)CS(=O)(=O)c3ccccc3)OC(C)CS(=O)(=O)c3ccccc3)O2)c(=O)[nH]c1=O (some centres undefined),3.56,1.35,22.4,14.6,18.4,54.8,22.5,–,–
CCC(CS(=O)(=O)c1ccccc1)OP(=O)(OC[C@H]1O[C@@H](n2cc(C)c(=O)[nH]c2=O)C[C@@H]1N=[N+]=[N-])OC(CC)CS(=O)(=O)c1ccccc1 (some centres undefined),5.42,1.77,12.2,5.13,8.28,27.8,11.5,13.3,1.2
Cc1cn([C@H]2C[C@H](N=[N+]=[N-])[C@@H](COP(=O)(OC(C)C(C)S(=O)(=O)c3ccccc3)OC(C)C(C)S(=O)(=O)c3ccccc3)O2)c(=O)[nH]c1=O (some centres undefined),279,70.1,26.8,22.2,24.2,66.7,26.4,–,–
Cc1cn([C@H]2C[C@H](N=[N+]=[N-])[C@@H](COP(=O)(OCC(c3ccccc3)S(=O)(=O)c3ccccc3)OCC(c3ccccc3)S(=O)(=O)c3ccccc3)O2)c(=O)[nH]c1=O (some centres undefined),2.16,0.51,14.1,7.13,9.82,42.2,14.2,19.7,1.2
Cc1cn([C@H]2C[C@H](N=[N+]=[N-])[C@@H](COP(=O)(OCCS(=O)(=O)c3ccccc3)Oc3ccccc3)O2)c(=O)[nH]c1=O (some centres undefined),1.22,0.45,25.3,18.2,21.7,62.1,25.4,–,–
Cc1ccc(OP(=O)(OCCS(=O)(=O)c2ccccc2)OC[C@H]2O[C@@H](n3cc(C)c(=O)[nH]c3=O)C[C@@H]2N=[N+]=[N-])cc1 (some centres undefined),1.32,0.6,28.2,24.7,27.1,71.7,28.3,–,–
COc1ccc(OP(=O)(OCCS(=O)(=O)c2ccccc2)OC[C@H]2O[C@@H](n3cc(C)c(=O)[nH]c3=O)C[C@@H]2N=[N+]=[N-])cc1 (some centres undefined),1.53,0.6,20.4,12.3,15.2,47.3,20.2,25.3,1.3
Cc1cn([C@H]2C[C@H](N=[N+]=[N-])[C@@H](COP(=O)(OCCS(=O)(=O)c3ccccc3)Oc3ccc(F)cc3)O2)c(=O)[nH]c1=O (some centres undefined),1.08,0.37,26.2,20.8,23.3,64.5,26.6,–,–
Cc1cn([C@H]2C[C@H](N=[N+]=[N-])[C@@H](COP(=O)(OCCS(=O)(=O)c3ccccc3)Oc3ccc(Cl)cc3)O2)c(=O)[nH]c1=O (some centres undefined),0.79,0.35,25,17.9,21.4,61.3,24.4,–,–
Cc1ccc(OP(=O)(OCCSc2ccccc2)OC[C@H]2O[C@@H](n3cc(C)c(=O)[nH]c3=O)C[C@@H]2N=[N+]=[N-])cc1 (some centres undefined),12,20,–,–,–,–,–,–,–
Cc1cn([C@H]2C[C@H](N=[N+]=[N-])[C@@H](CO)O2)c(=O)[nH]c1=O [ZIDOVUDINE],–,–,13.7,6.81,9.17,39.1,12.2,148,12.1
